HCV core dimer = HCV core protein dimerization inhibition. TR-FRET GST/Flag-core106 dimerization, 1536-well. inhibition, % at 5 µM. actives 0.33% (n = 300,000). AID 1899;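 active means inhibition above the mean of all tested compounds plus 3 SD, set per screening campaign, cut at about 45% in these data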
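Assay system – GST-tagged and Flag-tagged HCV core protein residues 1-106 · Quantity – core106 proteins, GST 13.5 nM and Flag 17 nM · Benchmarks – unlabelled core106 and no-GST-core106 wells · Read-out basis – percent inhibition of core106 dimerization signal · Detection – time-resolved FRET, ex 340 nm, em 617 and 671 nm · Schedule – 4 h at 22.5 °C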
HSF1 inhib = HSF1 inhibition | activity change, negative = inhibition, % at 7.5 µM (by protocol) | NIH3T3-HGL HSE-luciferase, MG132-induced, luminescence 8 h; hits give low values | actives 0.77% (n = 300,000) | AID 2098;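 active means more than half of replicate wells show activity change below -50%, luminescence cut by over half; inconclusive means some wells, but at most half, below -50%; inactive means no replicate well below -50%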;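 further: luciferase reports HSF-1 transcriptional activity via heat shock element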
AI-2 QS modul = modulates the Vibrio harveyi AI-2 quorum sensing system. Vibrio harveyi JMH597 AI-2 luminescence/OD600 ratio, 9 h; hits give low values; strain lacks LuxN and CqsS sensors; 0 = neutral-control median. activity change, % at 7.5 µM. actives 0.4% (n = 300,000). AID 2094; in the data active means activity change below about -75%, passing the limit was not always enough; inconclusive means no clear call, values can overlap the other calls;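 further: luminescence divided by OD600 gain over 9 h not by final OD600 alone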
HSF-1 act = increases HSF-1 driven luciferase reporter signal; NIH3T3-HGL HSF-1 luciferase reporter, MG132, 8 h; 100% = twice DMSO control signal; activation, % at 9 µM; actives 1.7% (n = 300,000); AID 504408;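 active means mean replicate activation of at least 50% with a set share of replicates each reaching 50%; inconclusive means only one of those two conditions met; inactive means mean below 50% and too few replicates reaching it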
ALR H2O2 inh = human ALR oxidase inhibition via reduced H2O2; P55789; actives 3.8% (n = 290,000); purified ALR, DTT oxidation, H2O2 HRP-luminol luminescence; AID 485317; inhibition, % (test concentration not listed);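 active means mean replicate inhibition above about 79%, with every replicate also reaching it, limit read from the data; inconclusive means only one of the two criteria met; inactive means mean below limit and not every replicate reaching it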
Target sequence (P55789 whole entry, looked up): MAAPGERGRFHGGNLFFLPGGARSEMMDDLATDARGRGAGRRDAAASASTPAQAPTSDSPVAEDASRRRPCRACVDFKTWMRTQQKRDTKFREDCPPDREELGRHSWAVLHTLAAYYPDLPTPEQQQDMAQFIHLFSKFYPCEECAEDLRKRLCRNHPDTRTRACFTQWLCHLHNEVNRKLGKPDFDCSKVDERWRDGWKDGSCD
PHOSPHO1 inh = PHOSPHO1 (human) inhibition. actives 1.1% (n = 290,000). inhibition, % at 13.3 µM. Q8TCT1. recombinant PHOSPHO1, absorbance phosphatase assay; in the data active means inhibition above about 60%
Target sequence (Q8TCT1 whole entry, looked up): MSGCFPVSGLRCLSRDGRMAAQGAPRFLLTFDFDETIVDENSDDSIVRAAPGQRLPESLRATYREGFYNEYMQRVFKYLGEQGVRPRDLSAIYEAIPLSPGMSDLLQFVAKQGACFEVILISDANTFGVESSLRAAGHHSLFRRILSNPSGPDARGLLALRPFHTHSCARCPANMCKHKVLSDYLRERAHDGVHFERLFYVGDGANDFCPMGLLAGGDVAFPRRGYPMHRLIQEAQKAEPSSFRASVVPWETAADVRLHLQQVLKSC
Of the large screens only hits and unclear results are named; the others gave an inactive call. A selection: hits, their analogues and other compounds. The true share with any hit is near 6.8%.

CN1CC(=O)N(CC(=O)Nc2ccc(N(C)C)cc2)c2ccccc2C1=O	ALR H2O2 inh 99
O=C(COC(=O)c1ccccc1C(=O)c1ccc(Cl)cc1)NCC1CCCO1 (stereo not given)	none
CC1CC1C(=O)Nc1nc(-c2ccccn2)cs1 (stereo not given)	PHOSPHO1 inh 77.5
COc1ccc(OC)c(S(=O)(=O)NC2CCCCNC2=O)c1 (stereo not given)	none (no result: ALR H2O2 inh)
CCCc1nc2oc3c(NCCN(C)C)ncnc3c2c2c1CCCC2	none
Cc1cc(NCCCn2ccnc2)n2nc(-c3ccc(Cl)cc3)cc2n1	ALR H2O2 inh 97
COc1ccc(S(=O)(=O)Nc2cc(SCC(=O)O)c(O)c3ccccc23)cc1	none
CCC1Oc2ccc(C)cc2N(Cc2cccc(C)c2)C1=O (stereo not given)	HSF-1 act 54
Cc1cc(C)n2nc(C(=O)Nc3ccc4c(c3)OCO4)nc2n1	HCV core dimer 47
COCCn1nnnc1C(c1ccccc1)N1CCN(c2ccccc2)CC1 (stereo not given)	ALR H2O2 inh 97
CN(CC(=O)Nc1ccccc1Cl)C(=O)COC(=O)c1ccc(Cl)cc1[N+](=O)[O-]	AI-2 QS modul -94
O=C(N/N=C\c1ccc([N+](=O)[O-])o1)C1COc2ccccc2O1 (stereo not given)	AI-2 QS modul -87
Cc1ccccc1C(=O)NC(=S)Nc1ccccc1C(F)(F)F	none
CC(=O)N1CCC(c2c[nH]c3ccccc23)CC1	ALR H2O2 inh 95.9
CC(=O)Nc1ccc(S(=O)(=O)n2cnc3cc(C)c(C)cc32)cc1	none
Cc1ccc(-n2c(C)n[nH]c2=S)cc1C	none (no result: ALR H2O2 inh)
CCCCc1nnc(NC(=O)CN2C(=O)c3ccccc3C2=O)s1	AI-2 QS modul -86
Cc1ccc(Cl)cc1N1CCN(Cc2cc(=O)n3ccsc3n2)CC1	none (no result: ALR H2O2 inh)
COc1ccc(CN(CCC#N)C(=S)NC(=O)c2ccccc2)cc1	none
CCN(C(=O)COC(=O)c1ccccc1NCCO)C1CCS(=O)(=O)C1 (stereo not given)	none (no result: PHOSPHO1 inh)
Cc1cccnc1CNC(=O)C1CCC(=O)N(CCc2cccc(F)c2)C1 (stereo not given)	none
COc1ccc(Cl)cc1CC=NNC(=O)c1ccncc1	none (no result: HCV core dimer, AI-2 QS modul, ALR H2O2 inh, PHOSPHO1 inh)
O=C(C1CCCC1)N1CCCC(Nc2ccc(F)cc2)C1 (stereo not given)	ALR H2O2 inh 99
COc1ccc(/C(C)=N/N2C(=O)c3ccccc3NC2c2ccc(O)c(OC)c2)cc1 (stereo not given)	ALR H2O2 inh 99
CC(C)(C)C1CCC2(CC1)SCC(=O)N2c1ccccc1 (stereo not given)	none
O=C(/C=C/c1ccc(F)cc1)Nc1nc2ccccc2[nH]1	HSF-1 act 54.8
COc1cccc(C(C(=O)NC(C)(C)C)N(C(=O)CCC(=O)Nc2cc(C)on2)C(C)(C)C)c1OC (stereo not given)	none
CCOc1ccc(OCCC(=O)OCC(=O)Nc2cc(OCC)c(N3CCOCC3)cc2OCC)cc1	HSF-1 act 111.2 (no result: PHOSPHO1 inh)
O=C(NC(=S)N1CCN(c2ccccc2)CC1)c1c(F)cccc1F	ALR H2O2 inh 98.8
Cc1ccc(/C=N/NC(=O)c2nnn(-c3nonc3N)c2CN(C)C2CCCCC2)cc1	HSF1 inhib -92
NCCCC(=O)O	HSF1 inhib -70.4
CCn1c(SCC(=O)N2CCCCC2)nc2c(c1=O)SC(C)C2 (stereo not given)	none
O=C1c2ccccc2C(=O)N1CCOc1ccccc1Br	HSF-1 act 98.6
Cc1ccc(SC[C@H](Cc2ccccc2)N2CC[C@@H](NC(=O)OCc3ccccc3)CCC2=O)cc1	none
O=C(Nc1cccs1)Nc1ccc(F)cc1F	HSF-1 act 98.2
CCCCOc1ccc(CSc2nnc(C)n2N)cc1[N+](=O)[O-]	none
Cc1ccc(/C=C/C(=O)OCC(=O)NCCN2C(=O)CSC2=O)o1	HSF1 inhib -73
O=C1CC(c2ccccc2)Oc2cc(O)cc(O)c21 (stereo not given)	none
C=CCn1c(SCC(=O)NC2CC2)nnc1C1CC1	none (no result: PHOSPHO1 inh)
COc1c(C)cccc1C(=O)Nc1ccc(N2CCOCC2)c(Cl)c1	HSF-1 act 60
CC(CC(=O)N1CCN(S(=O)(=O)c2ccc(Cl)cc2)CC1)n1cncn1 (stereo not given)	none
Fc1cccc(C2NN=C(c3ccccc3)S2)c1 (stereo not given)	HSF-1 act 60.6
CN(C)c1ccc(NC(=O)CC(NCc2ccccn2)C(=O)O)cc1 (stereo not given)	ALR H2O2 inh 100 (no result: HSF1 inhib, HSF-1 act)
O=C(NC12CC3CC(CC(C3)C1)C2)c1cc([N+](=O)[O-])ccc1N1CCOCC1	none
C=CCc1c(C)[nH]c(=O)[nH]c1=O	none
Cc1ccc(C(c2c(C)nn(-c3ccccc3)c2N)c2c(C)nn(-c3ccccc3)c2N)cc1	HSF-1 act 93
CN(N)C(=S)Nc1ccc(Cl)cc1	none
CC(=O)c1cccc(NC(=O)c2ccc(OC3CSC3)cc2)c1	none
COc1cc([N+](=O)[O-])ccc1NC(=S)NNC(=O)c1ccc2c(c1)OCO2	ALR H2O2 inh 97.6
COc1ccc(N(CC(=O)N2CCN(c3ccc(Cl)cc3)CC2)S(=O)(=O)c2c(C)n[nH]c2C)cc1	none
O=C(OCC(=O)N1CCOCC1)c1ccccc1Cc1ccccc1	HSF-1 act 74
COc1ccccc1NC(C)C(=O)Nc1ccc(C(C)=O)cc1 (stereo not given)	ALR H2O2 inh 99
CC(/C=N/n1c(-c2n[nH]c3c2CCC3)n[nH]c1=S)=C\c1ccco1	ALR H2O2 inh 94
C/C(=N\NC(=O)CNC(=O)c1ccncc1)c1ccc(C)cc1	none
Cc1ccccc1Nc1c(-c2ccc(N3CCOCC3)cc2)nc2cnccn12	none (no result: ALR H2O2 inh)
CC(C)(C)c1ccc(CSc2nc(N)cc(=O)[nH]2)cc1	none (no result: PHOSPHO1 inh)
O=S(=O)(Nc1ccccc1O)c1cccc2cccnc12	HSF-1 act 78
Cc1cccc(S(=O)(=O)c2c(N)n(/N=C/c3ccccc3)c3nc4ccccc4nc23)c1	none
c1ccc(N/N=C(\Cc2ncc[nH]2)c2ccccc2)cc1	ALR H2O2 inh 99
O=c1ncn(-c2cccc(Cl)c2)c2ccccc12	none (no result: PHOSPHO1 inh)
Cc1ccc(C(=O)Nc2ccccc2Sc2ccccc2)cc1	HSF-1 act 57.0
CC(=O)c1c(C)nn(CC(O)COc2ccc3ccccc3c2)c1C (stereo not given)	none (no result: ALR H2O2 inh)
O=C(NC(=S)Nc1ccccc1C(F)(F)F)c1ccccc1F	HSF-1 act 76.1
C/C(=N\NC(=O)c1nonc1N)c1cccs1	none (no result: ALR H2O2 inh)
C/C(=N/NC(=O)c1ccc(Br)o1)C(C)C	none
Cc1cc(C(=O)Nc2ccon2)ccc1[N+](=O)[O-]	none (no result: PHOSPHO1 inh)
CSCCC(NC(=O)/C(=C/c1ccc(F)cc1)NC(C)=O)C(=O)O (stereo not given)	none
Oc1ccc(Cl)cc1CNc1ccc(Br)cn1	none

Compound activity: PubChem, several laboratories
